ChEMBL document CHEMBL1132380, “Drug delivery systems employing 1,4- or 1,6-elimination: poly(ethylene glycol) prodrugs of amine-containing compounds” (J Med Chem, 1999)

Tests used:
[1] = test system: Mus musculus; test: Effect of 3 mg/kg/dose of compound given iv q4d x 3 against sc human ovarian tumor (SK-OV3) in mice expressed as Mean tumor volume by day 30; assay type: functional
Outline: (§1)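 Female nu/nu mice (18–24 g) given 1×10^6 SKOV3 cells sc in the left flank in 0.1 mL medium. SKOV3 grown in McCoy's 5a with 15% FBS. Dosing starts at about 70 mm³ mean tumor volume (day 1), with 3 mg/kg/dose DNR content iv on days 1, 5 and 9. n = 5/group against untreated controls. Mean volumes compared at day 30; median volumes compared when control median reached about 1000 mm³.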

[2] = test system: Mus musculus; test: Effect of 3 mg/kg/dose of compound given iv q4d x 3 against sc human ovarian tumor (SK-OV3) in mice expressed as % tumor volume change from initial by day 30; assay type: functional; outline: as §1
[3] = test system: Mus musculus; test: Effect of 3 mg/kg/dose of compound given iv q4d x 3 against sc human ovarian tumor (SK-OV3) in mice expressed as treated/ control ( 1000 mm**3) median tumor volume on day 30; assay type: functional; outline: as §1
[4] = test system: Mus musculus; test: Effect of 3 mg/kg/dose of compound given iv q4d x 3 against sc human ovarian tumor (SK-OV3) in mice expressed as treated/ control mean tumor volume on day 30; assay type: functional; outline: as §1
[5] = test system: Mus musculus; test: T/C of median tumor volumes when 3 mg/kg/dose of compound was given to BALB/c mice bearing sc M109 on days 1 and 4 (ip) after inoculation (control ~2000 mm**3); assay type: functional; conditions: route intraperitoneal
Outline: (§2)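 Female balb/c mice (20–25 g) given about 5×10^5 M109 cells sc in the left flank on day 0. M109 grown in EMEM with 10% FBS. Dosing is 3 mg/kg/dose of active DNR, ip on days 1 and 4 or iv on days 3 and 6. Groups of 6 include untreated controls. Median tumor volumes compared when control median reached about 2000 mm³.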

[6] = test system: Mus musculus; test: T/C of median tumor volumes when 3 mg/kg/dose of compound was given to BALB/c mice bearing sc M109 on days 3 and 6 (iv) after inoculation (control ~2000 mm**3); assay type: functional; outline: as §2
[7] = test system: P388; test: Compound was evaluated for cytotoxicity against P388 leukemia cell line.; assay type: functional, cell-based; conditions: Mus musculus
[8] = Half-life in rat plasma; assay type: ADME
Outline: (§3)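 Release of free drug and hydrolysis of PEG conjugate followed in PBS (pH 7.4) or fresh rat plasma at 37 °C. Half-life derived from these rates. Run in duplicate; SD ±10%.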

[9] = Half-life in buffer at pH 7.4; assay type: ADME; outline: as §3
[10] = test system: Mus musculus; test: Toxicity at a dose of 830 mg/kg against M109 tumors conducted in female BALB/c mice; assay type: functional

| SMILES | half-life [8] [h] | half-life [9] [h] | Mean tumor volume [1] | Tumor growth [2] [%] | T/C [3] [%] | T/C [4] [%] | T/C [5] [%] | T/C [6] [%] | IC50 [7] [nM] | Toxicity (deaths) [10] [%] |
| --- | --- | --- | --- | --- | --- | --- | --- | --- | --- | --- |
| COc1cccc2c1C(=O)c1c(O)c3c(c(O)c1C2=O)C[C@@](O)(C(C)=O)C[C@@H]3O[C@H]1C[C@H](N)[C@H](O)[C@H](C)O1 [DAUNORUBICIN] | – | – | 1154 | 1226 | 54 | 92 | 44.8 | 117 | 3 | – |
| Cc1cc(COC(=O)NC(C)C)cc(C)c1OC(=O)CCOCCOCCO | – | – | – | – | – | – | – | – | – | 0 |
| COc1cccc2c1C(=O)c1c(O)c3c(c(O)c1C2=O)C[C@@](O)(C(=O)CNC(=O)OCc1ccccc1OC(=O)NCCOCCOCCO)C[C@@H]3OC1CC(N)C(O)C(C)O1 (stereo not given in full) | 3 | > 48 | – | – | – | – | 91.3 | 68.7 | 35 | – |
| COc1cc(COC(=O)NC(CC(C)C)C(=O)OC(C)(C)C)cc(OC)c1OC(=O)CCOCCOCCO (stereo not given) | – | – | – | – | – | – | – | – | – | 0 |
| Cc1cc(COC(=O)NC(C)C)cc(C)c1NC(=O)OCCOCCOCCO | – | – | – | – | – | – | – | – | – | 0 |
| COc1cccc2c1C(=O)c1c(O)c3c(c(O)c1C2=O)C[C@@](O)(C(=O)CNC(=O)OCc1ccc(OC(=O)NCCOCCOCCO)cc1)C[C@@H]3OC1CC(N)C(O)C(C)O1 (stereo not given in full) | 4 | > 48 | 154 | 86 | 11 | 12 | 84.1 | 64.6 | 15 | – |
| COc1cccc2c1C(=O)c1c(O)c3c(c(O)c1C2=O)C[C@@](O)(C(=O)CNC(=O)OCc1ccccc1NC(=O)OCCOCCOCCO)C[C@@H]3OC1CC(N)C(O)C(C)O1 (stereo not given in full) | > 24 | > 48 | – | – | – | – | 112.2 | 117 | 130 | – |

Continued, in another order:

| half-life [8] [h] | half-life [9] [h] | SMILES | Mean tumor volume [1] | Tumor growth [2] [%] | T/C [3] [%] | T/C [4] [%] | T/C [5] [%] | T/C [6] [%] | IC50 [7] [nM] | Toxicity (deaths) [10] [%] |
| --- | --- | --- | --- | --- | --- | --- | --- | --- | --- | --- |
| 1.3 | > 48 | COc1cccc2c1C(=O)c1c(O)c3c(c(O)c1C2=O)C[C@@](O)(C(=O)CNC(=O)OCc1ccc(OC(=O)C(C)(C)NC(=O)CCOCCOCCO)cc1)C[C@@H]3OC1CC(N)C(O)C(C)O1 (stereo not given in full) | – | – | – | – | 87.6 | – | 18 | – |
| > 24 | > 48 | COc1cccc2c1C(=O)c1c(O)c3c(c(O)c1C2=O)C[C@@](O)(C(=O)CNC(=O)OCc1ccc(NC(=O)OCCOCCOCCO)cc1)C[C@@H]3OC1CC(N)C(O)C(C)O1 (stereo not given in full) | 272 | 400 | 41 | 21 | 75.3 | 129 | 415 | – |
| 1 | > 48 | COc1cc(COC(=O)NCC(=O)[C@]2(O)Cc3c(O)c4c(c(O)c3[C@@H](OC3CC(N)C(O)C(C)O3)C2)C(=O)c2c(OC)cccc2C4=O)cc(OC)c1OC(=O)CCOCCOCCO (stereo not given in full) | – | – | – | – | 68.6 | 48.2 | 27 | – |
| 0.4 | > 24 | COc1cccc2c1C(=O)c1c(O)c3c(c(O)c1C2=O)C[C@@](O)(C(=O)CNC(=O)OCc1ccc(OC(=O)CCOCCOCCO)cc1)C[C@@H]3OC1CC(N)C(O)C(C)O1 (stereo not given in full) | – | – | – | – | 92.8 | – | 8 | – |
| 2.9 | > 48 | COc1cccc2c1C(=O)c1c(O)c3c(c(O)c1C2=O)C[C@@](O)(C(=O)CNC(=O)OCc1cc(C)c(OC(=O)OCCOCCOCCO)c(C)c1)C[C@@H]3OC1CC(N)C(O)C(C)O1 (stereo not given in full) | – | – | – | – | 90.3 | 74.4 | 179 | – |
| > 24 | > 48 | COc1cccc2c1C(=O)c1c(O)c3c(c(O)c1C2=O)C[C@@](O)(C(=O)CNC(=O)OCc1ccc(NC(=O)CCOCCOCCO)cc1)C[C@@H]3OC1CC(N)C(O)C(C)O1 (stereo not given in full) | – | – | – | – | 122.7 | – | 457 | – |
| 1.9 | > 48 | COc1cccc2c1C(=O)c1c(O)c3c(c(O)c1C2=O)C[C@@](O)(C(=O)CNC(=O)OCc1cc(C)c(OC(=O)CCOCCOCCO)c(C)c1)C[C@@H]3OC1CC(N)C(O)C(C)O1 (stereo not given in full) | – | – | – | – | 90.3 | 67.9 | 55 | – |
